Reference: PMC6606825 (Journal of Ginseng Research, 2018)
Marks after values point to notes of the source that are not given here.

Assay: Pharmacokinetics of CK and its metabolite 20
Assay type: in vivo, healthy Chinese volunteers
Summary of the method: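 Healthy adults given one oral tablet dose fasting (overnight, or 10 h in a crossover food-effect arm); 30 subjects from the 100/200/400 mg groups were pooled with 24 from 200 mg fasting periods. Plasma was stored at −70°C, extracted with MTBE plus internal standards and assayed by LC-MS/MS. Cmax was observed and AUClast calculated by linear trapezoid, each divided by dose. The metabolite/parent ratio was also calculated. Genotyping used Sequenom MassARRAY, and log-transformed values were compared by one-way ANOVA.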

[1] = ABCG2 rs3114018 AA (first line), mean (SD)
[2] = ABCG2 rs3114018 AA (third line), mean (SD)

CK Cmax/D (ABCG2 rs2725248 CC, mean (SD)): 4.46 (1.08)
CK AUClast/D [1]: 25.71 (14.88)
CK Cmax/D [1]: 3.40 (1.60)
CK AUClast/D [2]: 26.43 (22.97)
CK Cmax/D [2]: 3.36 (2.54)
CK AUClast/D (ABCG2 rs3114018 CA, mean (SD)): 30.74 (15.11)
CK Cmax/D (ABCG2 rs3114018 CA, mean (SD)): 4.02 (2.12)
CK AUClast/D (ABCG2 rs6857600 CC, mean (SD)): 29.60 (19.18)
CK Cmax/D (ABCG2 rs6857600 CC, mean (SD)): 3.72 (2.28)
CK AUClast/D (ABCG2 rs6857600 TC, mean (SD)): 26.00 (7.52)
CK Cmax/D (ABCG2 rs6857600 TC, mean (SD)): 3.79 (1.18)
CK AUClast/D (ABCG2 rs6857600 TT, mean (SD)): 16.47 (5.68)
CK Cmax/D (ABCG2 rs6857600 TT, mean (SD)): 2.37 (0.75)
CK AUClast/D (ABCG2 rs12505410 GG, mean (SD)): 36.50 (20.67)
CK Cmax/D (ABCG2 rs12505410 GG, mean (SD)): 3.96 (1.91)
CK AUClast/D (ABCG2 rs12505410 GT, mean (SD)): 33.35 (21.92)
CK Cmax/D (ABCG2 rs12505410 GT, mean (SD)): 4.39 (2.76)
CK AUClast/D (ABCG2 rs12505410 TT, mean (SD)): 22.29 (7.69)
CK Cmax/D (ABCG2 rs12505410 TT, mean (SD)): 3.00 (1.05)
CK AUClast/D (ABCG2 rs17731799 GG, mean (SD)): 25.71 (14.88)
CK Cmax/D (ABCG2 rs17731799 GG, mean (SD)): 3.40 (1.60)
CK AUClast/D (ABCG2 rs17731799 GT, mean (SD)): 32.10 (14.45)
CK Cmax/D (ABCG2 rs17731799 GT, mean (SD)): 4.13 (1.88)
CK AUClast/D (ABCG2 rs17731799 TT, mean (SD)): 26.40 (21.35)
CK Cmax/D (ABCG2 rs17731799 TT, mean (SD)): 3.47 (2.62)
CK AUClast/D (CFTR rs213950 AG, mean (SD)): 26.46 (20.44)
CK Cmax/D (CFTR rs213950 AG, mean (SD)): 3.36 (2.54)
CK AUClast/D (CFTR rs213950 GG, mean (SD)): 31.13 (15.12)
CK Cmax/D (CFTR rs213950 GG, mean (SD)): 4.14 (1.85)
CK AUClast/D (CFTR rs213968 CC, mean (SD)): 30.36 (14.71)
CK Cmax/D (CFTR rs213968 CC, mean (SD)): 4.14 (1.90)
CK AUClast/D (CFTR rs213968 CT, mean (SD)): 27.70 (20.72)
CK Cmax/D (CFTR rs213968 CT, mean (SD)): 3.43 (2.53)
CK AUClast/D (CFTR rs213968 TT, mean (SD)): 28.15 (14.72)
CK Cmax/D (CFTR rs213968 TT, mean (SD)): 3.81 (1.64)
CK AUClast/D (CFTR rs213976 GG, mean (SD)): 27.63 (17.53)
CK Cmax/D (CFTR rs213976 GG, mean (SD)): 3.62 (1.91)
CK AUClast/D (CFTR rs213976 GT, mean (SD)): 28.13 (20.65)
CK Cmax/D (CFTR rs213976 GT, mean (SD)): 3.63 (2.58)
CK AUClast/D (CFTR rs213976 TT, mean (SD)): 29.55 (14.70)
CK Cmax/D (CFTR rs213976 TT, mean (SD)): 3.89 (1.85)
CK AUClast/D (CFTR rs1042077 GG, mean (SD)): 28.15 (14.72)
CK Cmax/D (CFTR rs1042077 GG, mean (SD)): 3.81 (1.64)
CK AUClast/D (CFTR rs1042077 GT, mean (SD)): 27.96 (21.11)
CK Cmax/D (CFTR rs1042077 GT, mean (SD)): 3.46 (2.58)
CK AUClast/D (CFTR rs1042077 TT, mean (SD)): 30.54 (15.14)
CK Cmax/D (CFTR rs1042077 TT, mean (SD)): 4.12 (1.95)
CK AUClast/D (CFTR rs2106155 AA, mean (SD)): 25.97 (16.89)
CK Cmax/D (CFTR rs2106155 AA, mean (SD)): 3.41 (1.86)
CK AUClast/D (CFTR rs2106155 CA, mean (SD)): 31.04 (21.72)
CK Cmax/D (CFTR rs2106155 CA, mean (SD)): 4.02 (2.69)
CK AUClast/D (CFTR rs2106155 CC, mean (SD)): 29.28 (14.69)
CK Cmax/D (CFTR rs2106155 CC, mean (SD)): 3.86 (1.85)
CK AUClast/D (CFTR rs2237726 CC, mean (SD)): 29.76 (14.41)
CK Cmax/D (CFTR rs2237726 CC, mean (SD)): 3.89 (1.81)
CK AUClast/D (CFTR rs2237726 CT, mean (SD)): 26.16 (19.95)
CK Cmax/D (CFTR rs2237726 CT, mean (SD)): 3.35 (2.25)
CK AUClast/D (CFTR rs2237726 TT, mean (SD)): 32.16 (19.24)
CK Cmax/D (CFTR rs2237726 TT, mean (SD)): 3.98 (2.20)
CK AUClast/D (CFTR rs4148711 AA, mean (SD)): 28.15 (14.72)
CK Cmax/D (CFTR rs4148711 AA, mean (SD)): 3.81 (1.64)
CK AUClast/D (CFTR rs4148711 AT, mean (SD)): 27.70 (20.72)
CK Cmax/D (CFTR rs4148711 AT, mean (SD)): 3.43 (2.53)
CK AUClast/D (CFTR rs4148711 TT, mean (SD)): 29.34 (14.49)
CK Cmax/D (CFTR rs4148711 TT, mean (SD)): 3.89 (1.63)
CK AUClast/D (NR1I2 rs1464602 AA, mean (SD)): 28.65 (21.81)
CK Cmax/D (NR1I2 rs1464602 AA, mean (SD)): 3.54 (2.35)
CK AUClast/D (NR1I2 rs1464602 AG, mean (SD)): 33.46 (13.69)
CK Cmax/D (NR1I2 rs1464602 AG, mean (SD)): 4.62 (2.09)
CK AUClast/D (NR1I2 rs1464602 GG, mean (SD)): 20.43 (9.71)
CK Cmax/D (NR1I2 rs1464602 GG, mean (SD)): 2.65 (1.27)
CK AUClast/D (NR1I2 rs1523127 AA, mean (SD)): 29.24 (18.87)
CK Cmax/D (NR1I2 rs1523127 AA, mean (SD)): 3.82 (2.36)
CK AUClast/D (NR1I2 rs1523127 CA, mean (SD)): 27.08 (14.85)
CK Cmax/D (NR1I2 rs1523127 CA, mean (SD)): 3.53 (1.71)
CK AUClast/D (NR1I2 rs1523127 CC, n = 1): 28.50 (−) ^2)
CK Cmax/D (NR1I2 rs1523127 CC, n = 1): 3.49 (−) ^2)
CK AUClast/D (NR1I2 rs2276707 CC, mean (SD)): 25.30 (13.16)
CK Cmax/D (NR1I2 rs2276707 CC, mean (SD)): 3.46 (1.86)
CK AUClast/D (NR1I2 rs2276707 CT, mean (SD)): 30.38 (20.00)
CK Cmax/D (NR1I2 rs2276707 CT, mean (SD)): 3.88 (2.41)
CK AUClast/D (NR1I2 rs2276707 TT, mean (SD)): 28.36 (15.79)
CK Cmax/D (NR1I2 rs2276707 TT, mean (SD)): 3.71 (1.90)
CK AUClast/D (NR1I2 rs2472682 AA, mean (SD)): 21.56 (9.07)
CK Cmax/D (NR1I2 rs2472682 AA, mean (SD)): 2.87 (1.20)
CK AUClast/D (NR1I2 rs2472682 CA, mean (SD)): 34.34 (20.92)
CK Cmax/D (NR1I2 rs2472682 CA, mean (SD)): 4.45 (2.60)
CK AUClast/D (NR1I2 rs2472682 CC, mean (SD)): 24.44 (13.14)
CK Cmax/D (NR1I2 rs2472682 CC, mean (SD)): 3.17 (1.39)
CK AUClast/D (NR1I2 rs6785049 AA, mean (SD)): 22.20 (13.19)
CK Cmax/D (NR1I2 rs6785049 AA, mean (SD)): 2.88 (1.46)
CK AUClast/D (NR1I2 rs6785049 AG, mean (SD)): 32.86 (19.88)
CK Cmax/D (NR1I2 rs6785049 AG, mean (SD)): 4.27 (2.46)
CK AUClast/D (NR1I2 rs6785049 GG, mean (SD)): 24.29 (12.99)
CK Cmax/D (NR1I2 rs6785049 GG, mean (SD)): 3.22 (1.69)
CK AUClast/D (NR1I2 rs7643645 AA, mean (SD)): 26.64 (13.51)
CK Cmax/D (NR1I2 rs7643645 AA, mean (SD)): 3.76 (2.21)
CK AUClast/D (NR1I2 rs7643645 AG, mean (SD)): 27.63 (13.83)
CK Cmax/D (NR1I2 rs7643645 AG, mean (SD)): 3.41 (1.51)
CK AUClast/D (NR1I2 rs7643645 GG, mean (SD)): 39.83 (34.46)
CK Cmax/D (NR1I2 rs7643645 GG, mean (SD)): 5.06 (3.69)
SMILES: CC(C)=CCC[C@](C)(O[C@@H]1O[C@H](CO)[C@@H](O)[C@H](O)[C@H]1O)[C@H]1CC[C@]2(C)[C@@H]1[C@H](O)C[C@@H]1[C@@]3(C)CC[C@H](O)C(C)(C)[C@@H]3CC[C@]12C [Ginsenoside compound K, 20-O-beta-D-glucopyranosyl-20(S)-protopanaxadiol]
